Legend:
SK-OV-3 = assay: Antiproliferative activity against human SK-OV-3 cells assessed as cell growth inhibition measured after 48 hrs by SRB assay; format: functional
Summary of the method: (§1)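 Sulforhodamine B (SRB) cell-staining assay across a panel of human cancer lines. Growth inhibition is reported as GI50.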

K562 = assay: Antiproliferative activity against human K562 cells assessed as cell growth inhibition measured after 48 hrs by SRB assay; format: functional; summary of the method: as §1
MIA PaCa-2 = assay: Antiproliferative activity against human MIA Paca-2 cells assessed as cell growth inhibition measured after 48 hrs by SRB assay; format: functional; summary of the method: as §1
MCF7 [1] = assay: Antiproliferative activity against human MCF7 cells assessed as cell growth inhibition measured after 48 hrs by SRB assay; format: functional; summary of the method: as §1
HeLa = assay: Antiproliferative activity against human HeLa cells assessed as cell growth inhibition measured after 48 hrs by SRB assay; format: functional; summary of the method: as §1
HOP-62 = assay: Antiproliferative activity against human HOP-62 cells assessed as cell growth inhibition measured after 48 hrs by SRB assay; format: functional; summary of the method: as §1
DU-145 = assay: Antiproliferative activity against human DU-145 cells assessed as cell growth inhibition measured after 48 hrs by SRB assay; format: functional; summary of the method: as §1
COLO 205 = assay: Antiproliferative activity against human COLO 205 cells assessed as cell growth inhibition measured after 48 hrs by SRB assay; format: functional; summary of the method: as §1
Sus scrofa = organism: Sus scrofa; assay: Inhibition of porcine brain tubulin polymerization at 3 uM measured after 1 hr in presence of GTP by fluorescence assay relative to control; format: tissue-based
Summary of the method: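 Tubulin polymerization was followed by fluorescence (excitation 360 nm, emission 420 nm) for 1 h at 37 °C. Compounds were at 3 μM final, with and without compound. Values are mean ± SD of two experiments done in triplicate.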

MCF7 [2] = assay: Induction of apoptosis in human MCF7 cells assessed as early apoptotic cell population at 50 nM measured after 48 hrs by Annexin V-FITC/PI staining based flow cytometry (reference value: 0.7 %)
MCF7 [3] = assay: Cell cycle arrest in human MCF7 cells assessed as accumulation at G0/G1 phase at 50 nM measured after 48 hrs by propidium iodide staining based flow cytometry (reference value: 85.3 %); format: functional
Summary of the method: (§2)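 MCF-7 cells were treated at 50 and 100 nM for 48 h. Cell-cycle phase distribution (sub-G1, G0/G1, S, G2/M %) was read by flow cytometry against untreated control.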

MCF7 [4] = assay: Cell cycle arrest in human MCF7 cells assessed as accumulation at S phase at 50 nM measured after 48 hrs by propidium iodide staining based flow cytometry (reference value: 3.1 %); format: functional; summary of the method: as §2
MCF7 [5] = assay: Induction of apoptosis in human MCF7 cells assessed as late apoptotic cell population at 50 nM measured after 48 hrs by Annexin V-FITC/PI staining based flow cytometry (reference value: 1 %)
[6] = Inhibition of porcine brain tubulin polymerization measured after 1 hr in presence of GTP by fluorescence assay; format: tissue-based, Sus scrofa
Summary of the method: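 Tubulin assembly followed by the rise in fluorescence (ex 360 nm, em 420 nm) over 1 h at 37 °C. Compounds tested at a final 3 μM with a reference control. IC50 defined as the concentration inhibiting 50% of tubulin assembly. Mean ± SD of two experiments in triplicate.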

MCF7 [7] = assay: Induction of apoptosis in human MCF7 cells assessed as necrotic cells at 50 nM measured after 48 hrs by annexinV-FITC/propidium iodide staining based flow cytometry (reference value: 0.1 %); format: functional
Summary of the method: (§3)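 MCF-7 cells were treated at 50 and 100 nM for 48 h. Annexin V-FITC/PI dual staining was read by flow cytometry. Cells were quadrant-gated as UL, UR, LL and LR, with untreated control alongside.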

MCF7 [8] = assay: Induction of apoptosis in human MCF7 cells assessed as early apoptotic cells at 50 nM measured after 48 hrs by annexinV-FITC/propidium iodide staining based flow cytometry (reference value: 4.4 %); format: functional; summary of the method: as §3
MCF7 [9] = assay: Cell cycle arrest in human MCF7 cells assessed as accumulation at G2/M phase at 50 nM measured after 48 hrs by propidium iodide staining based flow cytometry (reference value: 8.44 %); format: functional; summary of the method: as §2
MCF7 [10] = assay: Induction of apoptosis in human MCF7 cells assessed as live cells at 50 nM measured after 48 hrs by annexinV-FITC/propidium iodide staining based flow cytometry (reference value: 95 %)
MCF7 [11] = assay: Cell cycle arrest in human MCF7 cells assessed as accumulation at sub-G1 phase at 50 nM measured after 48 hrs by propidium iodide staining based flow cytometry (reference value: 2.4 %); format: functional; summary of the method: as §2
MCF7 [12] = assay: Induction of apoptosis in human MCF7 cells assessed as late apoptotic cells at 50 nM measured after 48 hrs by annexinV-FITC/propidium iodide staining based flow cytometry (reference value: 0.6 %)

Row | GI50 (SK-OV-3) | GI50 (K562) | GI50 (MIA PaCa-2) | GI50 (MCF7 [1]) | GI50 (HeLa) | GI50 (DU-145) | GI50 (COLO 205) | SMILES | GI50 (HOP-62) | inhibition (Sus scrofa) | Activity (MCF7 [2]) | Activity (MCF7 [3]) | Activity (MCF7 [4]) | Activity (MCF7 [5]) | IC50 [6] | Activity (MCF7 [7]) | Activity (MCF7 [8]) | Activity (MCF7 [9]) | live cells (MCF7 [10]) | Activity (MCF7 [11]) | late apoptotic cells (MCF7 [12])
1 | 17600 nM | 98 nM | 93900 nM | 59500 nM | 18100 nM | > 100000 nM | > 100000 nM | COc1cccc(/C=C/C(=O)Nc2c(/C=C\c3cc(OC)c(OC)c(OC)c3)ccc(OC)c2O)c1 | 65400 nM | – | – | – | – | – | – | – | – | – | – | – | –
2 | 52600 nM | 46800 nM | > 100000 nM | 19400 nM | 49200 nM | 64700 nM | > 100000 nM | COc1ccc(/C=C/C(=O)Nc2c(/C=C\c3cc(OC)c(OC)c(OC)c3)ccc(OC)c2O)cc1[N+](=O)[O-] | 71300 nM | – | – | – | – | – | – | – | – | – | – | – | –
3 | 47500 nM | 23500 nM | 78100 nM | 66 nM | 24000 nM | 83 nM | 67600 nM | COc1ccc(/C=C\c2cc(OC)c(OC)c(OC)c2)c(NC(=O)/C=C/c2ccc(F)cc2)c1O | 43000 nM | – | – | – | – | – | – | – | – | – | – | – | –
4 | 82 nM | 91 nM | 98 nM | 83 nM | 78.7 nM | 85 nM | 18000 nM | C=CCOc1cccc(/C=C/C(=O)Nc2c(/C=C\c3cc(OC)c(OC)c(OC)c3)ccc(OC)c2O)c1 | 60 nM | – | – | – | – | – | – | – | – | – | – | – | –
5 | 97 nM | 89 nM | 14300 nM | 50 nM | 91 nM | 79 nM | 89 nM | COc1ccc(/C=C/C(=O)Nc2c(/C=C\c3cc(OC)c(OC)c(OC)c3)ccc(OC)c2O)cc1N | 44 nM | – | – | – | – | – | – | – | – | – | – | – | –
6 | 96 nM | 93 nM | 98 nM | 60 nM | 90 nM | 72 nM | 98 nM | COc1cc(/C=C/C(=O)Nc2c(/C=C\c3cc(OC)c(OC)c(OC)c3)ccc(OC)c2O)ccc1O | 79 nM | – | – | – | – | – | – | – | – | – | – | – | –
7 | 7900 nM | 96 nM | 23500 nM | 95 nM | 99 nM | 75 nM | 96 nM | COc1cc(/C=C/C(=O)Nc2c(/C=C\c3cc(OC)c(OC)c(OC)c3)ccc(OC)c2O)ccc1[N+](=O)[O-] | 84 nM | – | – | – | – | – | – | – | – | – | – | – | –
8 | 94 nM | 82 nM | 97 nM | 74 nM | 90 nM | 85 nM | 86 nM | COc1cc(/C=C/C(=O)Nc2c(/C=C\c3cc(OC)c(OC)c(OC)c3)ccc(OC)c2O)ccc1N | 31 nM | – | – | – | – | – | – | – | – | – | – | – | –
9 | 62600 nM | 24900 nM | > 100000 nM | 55500 nM | 38800 nM | 54100 nM | > 100000 nM | COc1ccc(/C=C\c2cc(OC)c(OC)c(OC)c2)c(NC(=O)/C=C/c2ccc(Cl)cc2)c1O | 79400 nM | – | – | – | – | – | – | – | – | – | – | – | –
10 | 1800 nM | 23700 nM | 46300 nM | 95 nM | 15900 nM | 117 nM | > 100000 nM | COc1ccc(/C=C/C(=O)Nc2c(/C=C\c3cc(OC)c(OC)c(OC)c3)ccc(OC)c2O)cc1O | 17100 nM | – | – | – | – | – | – | – | – | – | – | – | –

Row | SMILES | GI50 (SK-OV-3) | GI50 (K562) | GI50 (MIA PaCa-2) | GI50 (MCF7 [1]) | GI50 (HeLa) | GI50 (DU-145) | GI50 (COLO 205) | GI50 (HOP-62) | inhibition (Sus scrofa) | Activity (MCF7 [2]) | Activity (MCF7 [3]) | Activity (MCF7 [4]) | Activity (MCF7 [5]) | IC50 [6] | Activity (MCF7 [7]) | Activity (MCF7 [8]) | Activity (MCF7 [9]) | live cells (MCF7 [10]) | Activity (MCF7 [11]) | late apoptotic cells (MCF7 [12])
11 | COc1ccc(/C=C\c2cc(OC)c(OC)c(OC)c2)c(NC(=O)/C=C/c2cc(OC)c(OC)c(OC)c2)c1O | 20900 nM | 28000 nM | 64500 nM | 79 nM | 14900 nM | 95 nM | 76000 nM | 24800 nM | – | – | – | – | – | – | – | – | – | – | – | –
12 | COc1ccc(/C=C\c2cc(OC)c(OC)c(OC)c2)c(NC(=O)/C=C/c2ccc([N+](=O)[O-])cc2)c1O | 17000 nM | 97 nM | 40800 nM | 72 nM | 15700 nM | 85 nM | 10300 nM | 61 nM | – | – | – | – | – | – | – | – | – | – | – | –
13 | COc1ccc(/C=C\c2cc(OC)c(OC)c(OC)c2)c(NC(=O)/C=C/c2ccc(C(F)(F)F)cc2)c1O | > 100000 nM | 58000 nM | > 100000 nM | 83700 nM | > 100000 nM | > 100000 nM | > 100000 nM | > 100000 nM | – | – | – | – | – | – | – | – | – | – | – | –
14 | COc1ccc(/C=C\c2cc(OC)c(OC)c(OC)c2)cc1O [COMBRETASTATIN A4] | 31600 nM | 31 nM | – | 33 nM | 8 nM | 46 nM | 25 nM | 150 nM | 72.2% | 3.6% | 56.19% | 1.43% | 24.5% | 1480 nM | 0.5% | 30.2% | 37.41% | 65.7% | 2.71% | 3.6%
15 | COc1ccc(/C=C\c2cc(OC)c(OC)c(OC)c2)c(NC(=O)/C=C/c2cccc(O)c2)c1O | 97 nM | 94 nM | 98 nM | 63 nM | 94.9 nM | 70 nM | 13400 nM | 82 nM | – | – | – | – | – | – | – | – | – | – | – | –
16 | C#CCOc1cccc(/C=C/C(=O)Nc2c(/C=C\c3cc(OC)c(OC)c(OC)c3)ccc(OC)c2O)c1 | > 100000 nM | > 100000 nM | > 100000 nM | 11600 nM | > 100000 nM | 96400 nM | > 100000 nM | > 100000 nM | – | – | – | – | – | – | – | – | – | – | – | –

From ChEMBL document CHEMBL4715715, “Synthesis and biological evaluation of arylcinnamide linked combretastatin-A4 hybrids as tubulin polymerization inhibitors and apoptosis inducing agents” (Bioorg Med Chem Lett, 2016)
